{"source": "ChEMBL document CHEMBL1250501", "about": "“Anti-tubercular agents. Part 5: synthesis and biological evaluation of benzothiadiazine 1,1-dioxide based congeners” (Eur J Med Chem, 2010)", "key": {"[1]": {"test_system": "Mycobacterium tuberculosis", "test": "Antimycobacterial activity against Mycobacterium tuberculosis H37Rv after 3 to 4 weeks by broth microdilution assay", "assay_type": "functional", "procedure,_shortened": "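MIC by broth microdilution on compounds active in a single-concentration primary screen. Plates incubated 3–4 weeks at 37 °C in a CO₂ incubator. Wells read visually for absence of growth turbidity.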"}, "[2]": {"test_system": "Mycobacterium tuberculosis", "test": "Antimycobacterial activity against Mycobacterium tuberculosis H37Rv infected in BALB/c mouse lung assessed as reduction of bacterial load at 10 mg/kg, po administered 1 week after infection measured after 4 weeks", "assay_type": "functional", "procedure,_shortened": "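Female BALB/c mice, 6 weeks old, 20–22 g, acclimatised one week. Infected intranasally with about 1.5 × 10⁶ CFU of H37Rv grown 10 days in 7H9/ADC. Treatment began 1 week post-infection, given orally in 50% PEG in water, for 4 weeks. Lungs and spleens homogenised in saline with 0.05% Tween 80. Duplicate 10-fold dilutions plated on 7H10/OADC, 37 °C, 5% CO₂, 4–6 weeks. Result expressed as log₁₀ CFU per organ versus untreated controls.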"}}, "data": [{"smiles": "CO[C@H]1/C=C/O[C@@]2(C)Oc3c(C)c(O)c4c(O)c(c(/C=N/N5CCN(C)CC5)c(O)c4c3C2=O)NC(=O)/C(C)=C\\C=C\\[C@H](C)[C@H](O)[C@@H](C)[C@@H](O)[C@@H](C)[C@H](OC(C)=O)[C@@H]1C", "note": "[RIFAMPIN]", "values": [{"measurement": "MIC", "setting": "[1]", "result": 0.25, "unit": "µg/mL"}, {"measurement": "log10cfu", "setting": "[2]", "result": 3.8}]}]}
